Test results taken from ChEMBL document CHEMBL1123521, “Isozyme-specific enzyme inhibitors. 10. Adenosine 5'-triphosphate derivatives as substrates or inhibitors of methionine adenosyltransferases of rat normal and hepatoma tissues” (J Med Chem, 1986).

Legend:
[1] = biological target: S-adenosylmethionine synthase isoform type-2 (Rattus norvegicus) (UniProt P18298); assay: Half maximal velocity relative to rat Methionine adenosyltransferase II
Method in brief: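 DEAE-purified rat kidney MAT-II in 50 mM Tris-HCl pH 8.2, 150 mM KCl, 15 mM MgCl2, 5 mM DTT, with 60 µM [14C]methionine. Analogue checked for substrate activity at 1 mM using more enzyme. Incubated 37 °C for 30 min in duplicate. Acid-quenched product bound to phosphocellulose disks and counted; blanks lacked ATP. KM taken from linear double-reciprocal plots.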

[2] = biological target: S-adenosylmethionine synthase isoform type-1 (Rattus norvegicus) (UniProt P13444); assay: Half maximal velocity relative to Methionine adenosyltransferase
Method in brief: (§1)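 ATP analogues run as Mg complexes and checked for substrate activity at 1 mM with more enzyme (10 µL stock). Apparent KM from linear double-reciprocal plots. MAT-I: rat liver, 50 mM HEPES pH 7.5, 150 mM KCl, 7.5 mM MgSO4, 2 mM DTT, 380 µM [14C]methionine. MAT-II (rat kidney) and MAT-T (Novikoff hepatoma DEAE fraction): 50 mM Tris-HCl pH 8.2, 150 mM KCl, 15 mM MgCl2, 5 mM DTT, 60 µM [14C]methionine. 37 °C, 30 min, duplicates.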

[3] = biological target: T1, S-adenosylmethionine synthetase (MAT 1 and MAT 2) (Rattus norvegicus) (UniProt P13444+P18298); assay: Half maximal velocity relative to methionine adenosyltransferase; format: protein assay; method in brief: as §1
[4] = biological target: T1, S-adenosylmethionine synthetase (MAT 1 and MAT 2) (Rattus norvegicus); assay: Relative inhibitory potency T/II in rat methionine adenosyltransferase
[5] = biological target: S-adenosylmethionine synthase isoform type-2 (Rattus norvegicus) (UniProt P18298); assay: Inhibitory potency against rat Methionine adenosyltransferase II
Method in brief: (§2)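 MAT-II from rat kidney extract, taken through DEAE chromatography and diluted 10-fold daily. Duplicate 30-min incubations at 37 °C in 150 mM KCl–15 mM MgCl2–5 mM DTT–50 mM Tris-HCl pH 8.2 with 60 μM [14C]methionine. Mg-complexed inhibitor used at two levels (1-5 × Ki) against six to eight Mg-ATP levels (0.5-4.0 × KM). Product counted on phosphocellulose disks.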

[6] = biological target: T1, S-adenosylmethionine synthetase (MAT 1 and MAT 2) (Rattus norvegicus); assay: Relative maximum velocity against rat Methionine adenosyltransferase was reported; format: protein assay
Method in brief: (§3)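 Analogues at 1 mM tested as substrates of MAT-II (rat kidney) or MAT-T (Novikoff hepatoma), using 10 μL of enzyme stock per assay. Run at 37 °C for 30 min in Tris-HCl pH 8.2 with 150 mM KCl and 15 mM MgCl2, plus 60 μM [14C]methionine. Radiolabelled product bound to phosphocellulose disks and counted. Kinetic constants came from double-reciprocal plots.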

[7] = biological target: S-adenosylmethionine synthase isoform type-2 (Rattus norvegicus) (UniProt P18298); assay: (§4) Inhibitory potency against rat methionine adenosyltransferase was reported
Method in brief: (§5)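 MAT-T partly purified from rat Novikoff hepatoma cells grown intraperitoneally in rats: cytosol extract, DEAE-cellulose, stored at -20 °C, diluted 10-fold for use. Assay run in duplicate, 37 °C for 30 min, in 150 mM KCl–15 mM MgCl2–5 mM DTT–50 mM Tris-HCl pH 8.2 with 60 μM [14C]methionine. Inhibitors given as 1:1 Mg complexes at two levels of 1-5 × Ki, with six to eight Mg-ATP levels (0.5-4.0 × KM).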

[8] = biological target: S-adenosylmethionine synthase isoform type-2 (Rattus norvegicus) (UniProt P18298); assay: Relative maximum velocity against rat kidney Methionine adenosyltransferase II; method in brief: as §3
[9] = biological target: T1, S-adenosylmethionine synthetase (MAT 1 and MAT 2) (Rattus norvegicus); assay: Inhibitory potency against rat Methionine adenosyltransferase was reported; format: protein assay; method in brief: as §5
[10] = test system: Nc1ncnc2c1ncn2[C@@H]1O[C@H](COP(=O)(O)OP(=O)(O)OP(=O)(O)O)[C@@H](O)[C@H]1O; assay: Inhibition of methionine adenosyltransferase in Novikoff Hepatoma(MAT-T), activity expressed as conc of Mg-ATP for half maximal velocity; format: protein assay
Method in brief: (§6)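 Kinetics at 37 °C for 30 min, in duplicate, in 50 mM Tris-HCl pH 8.2, 150 mM KCl, 15 mM MgCl2, 5 mM DTT. Enzyme was MAT-T from ascites-passaged Novikoff hepatoma cells or MAT-II from rat kidney, both DEAE-cellulose fractions, with 60 µM [14C]methionine. Inhibitors given as 1:1 Mg complexes at two levels against six to eight Mg-ATP levels (0.5–4.0 × KM). Product counted on phosphocellulose disks.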

[11] = test system: CNc1nc2c(N)ncnc2n1C1O[C@H](COP(=O)(O)OP(=O)(O)OP(=O)(O)O)[C@@H](O)[C@H]1O; assay: (§7) […] rat Methionine adenosyltransferase was reported; format: protein assay; method in brief: as §5
[12] = test system: CSc1nc2c(N)ncnc2n1[C@@H]1O[C@H](COP(=O)(O)OP(=O)(O)OP(=O)(O)O)[C@@H](O)[C@H]1O; assay: as §7; format: protein assay; method in brief: as §5
[13] = biological target: T1, S-adenosylmethionine synthetase (MAT 1 and MAT 2) (Rattus norvegicus); assay: as §4; format: protein assay; method in brief: as §5
[14] = test system: Nc1ncnc2c1ncn2[C@H]1C[C@H](O)[C@@H](COP(=O)(O)OP(=O)(O)OP(=O)(O)O)O1; assay: Inhibitory constant against rat liver Methionine adenosyltransferase I
Method in brief: (§8)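 Rat liver MAT-I, prepared free of MAT-II and MAT-III and diluted 5-fold. Duplicate assays at 37 °C, 30 min, in 150 mM KCl–7.5 mM MgSO4–2 mM DTT–50 mM HEPES pH 7.5 with 380 μM [14C]methionine. Two inhibitor levels (1:1 Mg complexes, 1-5 × Ki) run against six to eight Mg-ATP levels spanning 0.5-4.0 × KM. Ki taken from kinetic plots.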

[15] = test system: Nc1ncnc2c1ncn2[C@@H]1O[C@H](COP(=O)(O)OP(=O)(O)OP(=O)(O)O)[C@@H](O)[C@H]1O; assay: […] rat liver Methionine adenosyltransferase I, activity expressed as conc of Mg-ATP for half maximal velocity
Method in brief: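 Rat liver MAT-I, free of MAT-II and MAT-III, was assayed in 50 mM HEPES pH 7.5, 150 mM KCl, 7.5 mM MgSO4, 2 mM DTT, with 380 µM [14C]methionine, at 37 °C for 30 min in duplicate. Mg-complexed inhibitor was used at two levels against six to eight Mg-ATP levels (0.5–4.0 × KM). Labelled product was captured on phosphocellulose and scintillation-counted; blanks lacked ATP.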

[16] = biological target: S-adenosylmethionine synthase isoform type-2 (Rattus norvegicus) (UniProt P18298); assay: Relative maximum velocity against rat Methionine adenosyltransferase II; method in brief: as §3
[17] = biological target: S-adenosylmethionine synthase isoform type-1 (Rattus norvegicus) (UniProt P13444); assay: Relative maximum velocity against liver (MAT-I) in rat methionine adenosyltransferase was reported
Method in brief: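 Substrate activity measured with rat liver MAT-I at 37 °C for 30 min, pH 7.5 HEPES buffer, with 380 μM [14C]methionine. ATP analogue at 1 mM, with a higher enzyme amount (10 μL stock). [14C]S-adenosylmethionine captured on phosphocellulose paper and counted by scintillation. Blanks lacked ATP. Constants taken from linear double-reciprocal plots.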

[18] = biological target: S-adenosylmethionine synthase isoform type-1 (Rattus norvegicus) (UniProt P13444); assay: Inhibitory potency against rat Methionine adenosyltransferase I; method in brief: as §8
[19] = test system: CNc1nc2c(N)ncnc2n1C1O[C@H](COP(=O)(O)OP(=O)(O)OP(=O)(O)O)[C@@H](O)[C@H]1O; assay: (§9) Inhibitory constant against rat kidney Methionine adenosyltransferase II; method in brief: as §2
[20] = test system: CSc1nc2c(N)ncnc2n1[C@@H]1O[C@H](COP(=O)(O)OP(=O)(O)OP(=O)(O)O)[C@@H](O)[C@H]1O; assay: as §9; method in brief: as §2
[21] = test system: Nc1ncnc2c1ncn2C1O[C@H](COP(=O)(O)OP(=O)(O)OP(N)(=O)O)[C@@H](O)[C@H]1O; assay: as §9; method in brief: as §2
[22] = test system: Nc1ncnc2c1ncn2[C@H]1C[C@H](O)[C@@H](COP(=O)(O)OP(=O)(O)OP(=O)(O)O)O1; assay: as §9; method in brief: as §2
[23] = test system: Nc1ncnc2c1ncn2[C@@H]1O[C@H](COP(=O)(O)OP(=O)(O)OP(=O)(O)O)[C@@H](O)[C@H]1O; assay: Inhibitory constant against rat kidney Methionine adenosyltransferase II, activity expressed as conc of Mg-ATP for half maximal velocity; method in brief: as §6

Sequence of S-adenosylmethionine synthase isoform type-1 (Rattus norvegicus) (P13444 whole entry, canonical isoform): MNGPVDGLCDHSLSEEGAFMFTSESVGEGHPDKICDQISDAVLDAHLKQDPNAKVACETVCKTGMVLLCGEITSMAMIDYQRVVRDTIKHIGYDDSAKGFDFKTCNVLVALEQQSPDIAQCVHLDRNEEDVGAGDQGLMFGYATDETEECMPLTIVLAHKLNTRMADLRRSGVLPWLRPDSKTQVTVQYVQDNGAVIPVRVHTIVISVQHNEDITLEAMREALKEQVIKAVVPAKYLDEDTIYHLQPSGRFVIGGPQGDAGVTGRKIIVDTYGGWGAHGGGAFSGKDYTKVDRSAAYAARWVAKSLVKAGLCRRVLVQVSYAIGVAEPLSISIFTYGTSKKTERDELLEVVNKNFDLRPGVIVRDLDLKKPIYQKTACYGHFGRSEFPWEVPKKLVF
Sequence of S-adenosylmethionine synthase isoform type-2 (Rattus norvegicus), P18298 (P18298 whole entry, canonical isoform): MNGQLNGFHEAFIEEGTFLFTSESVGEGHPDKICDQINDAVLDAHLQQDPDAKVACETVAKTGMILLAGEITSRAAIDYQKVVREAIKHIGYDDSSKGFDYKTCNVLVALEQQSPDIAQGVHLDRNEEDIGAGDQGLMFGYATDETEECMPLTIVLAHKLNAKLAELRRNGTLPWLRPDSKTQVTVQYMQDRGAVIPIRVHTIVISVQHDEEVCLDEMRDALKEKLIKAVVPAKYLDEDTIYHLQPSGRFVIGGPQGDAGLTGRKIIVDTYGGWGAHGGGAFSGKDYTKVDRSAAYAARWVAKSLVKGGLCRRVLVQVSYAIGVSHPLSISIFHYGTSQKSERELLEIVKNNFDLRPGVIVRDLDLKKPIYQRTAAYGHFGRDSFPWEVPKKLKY
Sequence of S-adenosylmethionine synthetase (MAT 1 and MAT 2) (Rattus norvegicus) (from UniProt P13444+P18298) (P18298 whole entry, looked up): as the sequence (P18298 whole entry, canonical isoform) above
Sequence of S-adenosylmethionine synthetase (MAT 1 and MAT 2) (Rattus norvegicus) (from UniProt P13444+P18298) (P13444 whole entry, looked up): as the sequence (P13444 whole entry, canonical isoform) above
Sequence of S-adenosylmethionine synthase isoform type-2 (Rattus norvegicus) (P18298 whole entry, canonical isoform): as the sequence (P18298 whole entry, canonical isoform) above
Sequence of S-adenosylmethionine synthase isoform type-1 (Rattus norvegicus), P13444 (P13444 whole entry, canonical isoform): as the sequence (P13444 whole entry, canonical isoform) above

What does the source list for `Nc1ncnc2c1ncn2[C@@H]1O[C@H](COP(=O)(O)OP(=O)(O)OP(=O)(O)O)[C@@H](O)[C@H]1O`?
Relative Vmax [1]: 100; Relative Vmax [2]: 100; Relative Vmax [3]: 100

What does the source list for `CCCCNc1ncnc2c1ncn2C1O[C@H](COP(=O)(O)OP(=O)(O)OP(=O)(O)O)[C@@H](O)[C@H]1O` (some centres undefined)?
Inhibition potency T/II [4]: 2.5; Inhibition potency [5]: 0.26

Which results are given for `CNc1nc2c(N)ncnc2n1C1O[C@H](COP(=O)(O)OP(=O)(O)OP(=O)(O)O)[C@@H](O)[C@H]1O` (some centres undefined)?
Relative Vmax [6]: 19; Inhibition potency [7]: 0.61; Inhibition potency T/II [4]: 0.69; Relative Vmax [8]: 37; Inhibition potency [5]: 0.88

How did the Inhibition potency [5] turn out when `Nc1ncnc2c1nc(SCCC(N)C(=O)O)n2C1O[C@H](COP(=O)(O)OP(=O)(O)OP(=O)(O)O)[C@@H](O)[C@H]1O` (some centres undefined) was run?
Its Inhibition potency is 0.27.

What does the source list for `CSc1nc2c(N)ncnc2n1[C@@H]1O[C@H](COP(=O)(O)OP(=O)(O)OP(=O)(O)O)[C@@H](O)[C@H]1O`?
Inhibition potency [9]: 0.7; Relative Vmax [6]: 7.3; Inhibition potency T/II [4]: 0.5; Relative Vmax [8]: 3.1; Inhibition potency [5]: 1.4

How did the Km [10] turn out when “S-adenosylmethionine synthetase (MAT 1 and MAT 2) (Rattus norvegicus) (from UniProt P13444+P18298)” was run?
Its Km is 140 µM.

What about the Km [11] of the same compound?
Its Km is 230 µM.

What about the Km [12] of the same compound?
Its Km is 200 µM.

`Nc1ncnc2c1ncn2C1O[C@H](COP(=O)(O)OP(=O)(O)OP(N)(=O)O)[C@@H](O)[C@H]1O` (some centres undefined) was tested. Which Relative Vmax [8] did it give?
Its Relative Vmax is 97.

What about the Inhibition potency [5] of the same compound?
The Inhibition potency was 0.042.

With `CO[C@H]1[C@@H](O)[C@H](n2cnc3c(N)ncnc32)O[C@@H]1COP(=O)(O)OP(=O)(O)OP(=O)(O)O` as the compound, how does the Inhibition potency [13] read?
The Inhibition potency was 0.78.

What about the Inhibition potency T/II [4] of the same compound?
The Inhibition potency T/II was 0.95.

What about the Inhibition potency [5] of the same compound?
Its Inhibition potency is 0.82.

For `Nc1ncnc2c1ncn2[C@@H]1O[C@H](COP(=O)(O)OP(=O)(O)NP(=O)(O)O)[C@@H](O)[C@H]1O`, which Inhibition potency [9] is on record?
The Inhibition potency was 35.

And the Inhibition potency T/II [4]?
The Inhibition potency T/II was 1.4.

And the Inhibition potency [5]?
The Inhibition potency was 25.5.

What does the source list for `CSc1nc(N)c2ncn([C@@H]3O[C@H](COP(=O)(O)OP(=O)(O)OP(=O)(O)O)[C@@H](O)[C@H]3O)c2n1`?
Inhibition potency [9]: 1.27; Inhibition potency T/II [4]: 5.5; Inhibition potency [5]: 0.23

Which Km [14] does the source give for “S-adenosylmethionine synthase isoform type-1 (Rattus norvegicus), P13444” here?
Its Km is 1540 µM.

What about the Km [15] of the same compound?
The Km was 140 µM.

What does the source list for `CO[C@@H]1[C@H](O)[C@@H](COP(=O)(O)OP(=O)(O)OP(=O)(O)O)O[C@H]1n1cnc2c(N)ncnc21`?
Inhibition potency [13]: 0.82; Inhibition potency T/II [4]: 0.82; Inhibition potency [5]: 1

What does the source list for `Nc1ncnc2c1ncn2[C@H]1C[C@H](O)[C@@H](COP(=O)(O)OP(=O)(O)OP(=O)(O)O)O1`?
Relative Vmax [16]: 6.5; Relative Vmax [17]: 26; Inhibition potency [18]: 0.091; Inhibition potency [5]: 0.035

“S-adenosylmethionine synthase isoform type-2 (Rattus norvegicus), P18298” was tested. Which Km [19] did it give?
Its Km is 160 µM.

What about the Km [20] of the same compound?
The Km was 100 µM.

And the Km [21]?
Its Km is 3300 µM.

What about the Km [22] of the same compound?
Its Km is 4000 µM.

And the Km [23]?
Its Km is 140 µM.

With `CC(OP(=O)(O)OP(=O)(O)OP(=O)(O)O)[C@H]1O[C@@H](n2cnc3c(N)ncnc32)[C@H](O)[C@@H]1O` (some centres undefined) as the compound, how does the Inhibition potency [13] read?
The Inhibition potency was 1.75.

And the Inhibition potency [18]?
The Inhibition potency was 15.6.

And the Inhibition potency T/II [4]?
The Inhibition potency T/II was 2.4.

What about the Inhibition potency [5] of the same compound?
The Inhibition potency was 0.74.

`CCCC(OP(=O)(O)OP(=O)(O)OP(=O)(O)O)[C@H]1O[C@@H](n2cnc3c(N)ncnc32)[C@H](O)[C@@H]1O` (some centres undefined) was tested. Which Inhibition potency [13] did it give?
Its Inhibition potency is 3.78.

And the Inhibition potency T/II [4]?
The Inhibition potency T/II was 1.3.

And the Inhibition potency [5]?
Its Inhibition potency is 2.92.

`Nc1ncnc2c1ncn2[C@@H]1O[C@H](COP(=O)(O)CP(=O)(O)OP(=O)(O)O)[C@@H](O)[C@H]1O` was tested. Which Inhibition potency [9] did it give?
Its Inhibition potency is 0.41.

And the Inhibition potency T/II [4]?
Its Inhibition potency T/II is 0.89.

What about the Inhibition potency [5] of the same compound?
Its Inhibition potency is 0.46.
